# The source made the active and inactive calls. No cut-off for these calls is given here.
# Experiments:
# [1] = Therapeutic index, ratio of IC50 for human CCD-18Co cells to IC50 for human HT-29 cells; type: cell-based; settings: CCD-18Co cells versus HT-29 cells, read-out: Ratio IC50
# MCF7 [2] = assay: Cytotoxicity against human MCF7 cells after 3 days by SRB assay; type: functional, cell-based; settings: MCF7, 72 h
# Summary of the method: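 Cells seeded in quadruplicate at 5 × 10³ cells/cm². Compound added at 24 h over increasing concentrations for 3 days. Cells fixed with cold 10% TCA, stained with 0.4% sulforhodamine B in 1% acetic acid, dye solubilized in 10 mM Tris pH 10.5, OD read at 492 nm. IC50 taken by linear interpolation of the semi-log dose-response curve. DMSO below 0.1% final.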
# [3] = Cytotoxicity against human MCF10A cells after 3 days by SRB assay; type: cell-based; settings: MCF-10A, 72 h
# Summary of the method: (§1)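 Cells seeded at 5 × 10³ cells/cm² in quadruplicate and, after 24 h, treated with increasing concentrations for 3 days. Compounds diluted from DMSO stock, final DMSO <0.1% v/v. Cells were fixed with cold 10% TCA, stained with 0.4% sulforhodamine B in 1% acetic acid, and dye solubilised in 10 mM Tris-base pH 10.5. OD read at 492 nm. IC50 obtained by linear interpolation on a semi-log dose-response curve.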
# MCF7 [4] = assay: Cell cycle arrest in human MCF7 cells assessed as accumulation at […] phase at 2 uM after 48 hrs by propidium iodide/RNAse staining-based FACS analysis (reference value: 8.02 %); type: functional
# [5] = target: Mitogen-activated protein kinase; ERK1/ERK2 (Homo sapiens) (UniProt P27361+P28482); assay: Increase of p44/42 MAPK phosphorylation in human MCF7 cells at 2 uM after 4 to 24 hrs by Western blotting analysis relative to control; type: cell-based
# Summary of the method: (§2)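 MCF-7 seeded at 5 × 10⁴/cm² and exposed at 24 h to 2 µM compound for 0, 4, 8, 16 and 24 h. Lysates separated on 12% SDS gels, transferred to nitrocellulose, blocked in 5% milk. Primary antibodies applied overnight at 4 °C, then secondary 1 h at room temperature. Detection by ECL chemiluminescence with β-actin as loading reference.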
# MCF7 [6] = assay: Induction of apoptosis in human MCF7 cells assessed as reduction in phosphorylated pRb expression at 2 uM after 16 hrs by Western blotting analysis relative to control; type: functional; design: scale not given: the % may be the effect or the level left
# Summary of the method: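 MCF-7 seeded at 5 × 10⁴ cells/cm², exposed after 24 h to 2 µM for 0, 4, 8, 16 and 24 h. Lysed in SDS sample buffer, run on 12% acrylamide gels, transferred to nitrocellulose and blocked with 5% milk. Primary antibodies overnight at 4 °C (total or phospho-pRb, β-actin), secondary 1 h at room temperature, ECL chemiluminescence detection.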
# [7] = Antitumor activity against mouse E0771 cells allografted in C57BL/6 mouse assessed as mean tumor volume at 5 to 15 mg/kg, po measured on day 42 relative to vehicle-treated control; type: functional; settings: dose mg/kg 5-15
# Summary of the method: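 C57BL/6 mice (40) injected subcutaneously in the right side with 1 × 10⁶ E0771 cells. At day 9, with tumors at 75 mm³, randomized into four groups of 10 and dosed orally six times with vehicle (1% methylcellulose) or compound at 5, 10 or 15 mg/kg. Tumor volume followed to day 42.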
# [8] = Therapeutic index, ratio of IC50 for human CCD-18Co cells to IC50 for human SW480 cells; type: cell-based; settings: CCD-18Co cells versus SW480 cells, read-out: Ratio IC50
# Mus musculus = assay: Toxicity in C57BL/6 mouse allografted with mouse E0771 cells assessed as survival at 5 to 15 mg/kg, po; type: organism-based; design: dose 5-15 mg/kg, route oral; settings: in vivo
# Summary of the method: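 C57BL/6 mice (10 per group) injected subcutaneously in the right side with 1 × 10⁶ E0771 cells. At day 9, with tumours at 75 mm³, mice were randomised to oral vehicle (1% methylcellulose) or 5, 10 or 15 mg/kg on six occasions. Animals were monitored to day 42 for survival and for signs of toxicity such as hair loss or diarrhoea.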
# [9] = Therapeutic index, ratio of IC50 for human CCD-18Co cells to IC50 for human RKO cells; type: cell-based; settings: CCD-18Co cells versus RKO cells, read-out: Ratio IC50
# MDA-MB-231 = assay: Cytotoxicity against human MDA-MB-231 cells after 3 days by SRB assay; type: functional, cell-based; settings: MDA-MB-231, 72 h; summary of the method: as §1
# MCF7 [10] = assay: Cell cycle arrest in human MCF7 cells assessed as accumulation at S phase at 3 uM after 24 hrs by propidium iodide/RNAse staining-based FACS analysis (reference value: 49.46 %); type: functional
# MCF7 [11] = assay: Induction of apoptosis in human MCF7 cells assessed as reduction in cyclin B1 protein expression at 2 uM by Western blotting analysis; type: functional, cell-based; summary of the method: as §2
# MCF7 [12] = assay: Induction of apoptosis in human MCF7 cells assessed as increase in total p53 expression level at 2 uM after 4 to 24 hrs by Western blotting analysis relative to control; type: functional, cell-based; summary of the method: as §2
# MCF7 [13] = assay: Induction of apoptosis in human MCF7 cells assessed as increase in beta-cadenin expression at 1 to 2 uM after 48 hrs by FACS analysis; type: functional, cell-based
# Summary of the method: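 MCF-7 seeded at 5 × 10⁴/cm² and treated at 24 h with 1 or 2 µM compound for 48 h. Labelled with fluorochrome-conjugated anti-E-cadherin or anti-β-catenin antibody for 30 min at 4 °C in the dark, washed in PBS. Mean fluorescence intensity measured by FACScan flow cytometry.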
# MCF7 [14] = assay: Cell cycle arrest in human MCF7 cells assessed as accumulation at G2-M phase at 3 uM after 24 hrs by propidium iodide/RNAse staining-based FACS analysis (reference value: 8.20 %); type: functional
# MCF7 [15] = assay: Cell cycle arrest in human MCF7 cells assessed as accumulation at […] phase at 3 uM after 48 hrs by propidium iodide/RNAse staining-based FACS analysis (reference value: 8.02 %); type: functional
# MCF7 [16] = assay: Cell cycle arrest in human MCF7 cells assessed as accumulation at […] phase after 48 hrs by propidium iodide/RNAse staining-based FACS analysis; type: functional
# MCF7 [17] = assay: Induction of apoptosis in human MCF7 cells assessed as late apoptotic cells at 1 uM after 48 hrs by annexin V staining-based flow cytometry (reference value: 3.24 %); type: functional
# [18] = Therapeutic index, ratio of IC50 for human MCF10A cells to IC50 for human T47D cells; type: cell-based, MCF-10A; settings: MCF10A cells versus T47D cells, read-out: Ratio IC50
# MCF7 [19] = assay: Cytotoxicity against human MCF7 cells assessed as reduction in cell viability at 2 uM after 3 days by SRB assay relative to control; type: functional
# Summary of the method: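 MCF-7 seeded at high density (5 × 10⁴/cm²) and treated at 24 h with compound for 3 days, with or without 20 mM NAC. Viable cells quantified by sulforhodamine B staining, OD 492 nm. Viability reduction expressed versus untreated controls.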
# MCF7 [20] = assay: Induction of apoptosis in human MCF7 cells assessed as early apoptotic cells at 3 uM after 48 hrs by annexin V staining-based flow cytometry (reference value: 0.205 %); type: functional
# MCF7 [21] = assay: Induction of apoptosis in human MCF7 cells assessed as late apoptotic cells at 3 uM after 48 hrs by annexin V staining-based flow cytometry (reference value: 3.24 %); type: functional
# Mitogen-activated protein kinase; ERK1/ERK2 (Homo sapiens), sequence (P27361 whole entry, looked up): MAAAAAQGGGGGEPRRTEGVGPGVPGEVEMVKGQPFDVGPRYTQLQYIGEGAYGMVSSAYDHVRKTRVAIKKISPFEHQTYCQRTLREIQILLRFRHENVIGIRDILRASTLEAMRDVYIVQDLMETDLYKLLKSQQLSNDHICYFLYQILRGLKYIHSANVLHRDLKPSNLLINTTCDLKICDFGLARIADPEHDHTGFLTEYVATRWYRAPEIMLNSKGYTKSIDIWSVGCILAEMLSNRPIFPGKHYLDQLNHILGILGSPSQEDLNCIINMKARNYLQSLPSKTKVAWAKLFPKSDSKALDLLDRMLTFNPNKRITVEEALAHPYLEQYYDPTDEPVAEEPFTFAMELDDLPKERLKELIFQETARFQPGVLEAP
# Mitogen-activated protein kinase; ERK1/ERK2 (Homo sapiens), sequence (P28482 whole entry, looked up): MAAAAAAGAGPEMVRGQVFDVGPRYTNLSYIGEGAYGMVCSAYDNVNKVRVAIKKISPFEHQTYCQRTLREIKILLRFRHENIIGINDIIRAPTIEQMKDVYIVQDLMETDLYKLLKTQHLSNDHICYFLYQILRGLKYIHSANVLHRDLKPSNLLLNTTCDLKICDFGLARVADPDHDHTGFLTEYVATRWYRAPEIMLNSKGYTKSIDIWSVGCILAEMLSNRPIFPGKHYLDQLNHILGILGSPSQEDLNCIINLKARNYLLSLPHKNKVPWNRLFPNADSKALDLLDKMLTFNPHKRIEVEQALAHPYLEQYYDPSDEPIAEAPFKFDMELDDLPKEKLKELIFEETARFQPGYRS
smiles,measurement,setting,value
C=C1CC[C@@H]2[C@](C)(CCC[C@]2(C)C(=O)OC)[C@H]1Cc1c(C)ccc2c1C(=O)C=CC2=O,selectivity ratio,[1],0.17
same,IC50,MCF7 [2],350 nM
same,IC50,[3],3150 nM
same,Activity,MCF7 [4],31.09%
same,Activity,[5],Active
same,Activity,MCF7 [6],90%
same,fold change (FC),[7],2.4
same,selectivity ratio,[8],0.36
same,Activity,Mus musculus,Non-toxic
same,selectivity ratio,[9],0.56
same,IC50,MDA-MB-231,460 nM
same,Activity,MCF7 [10],4.25%
same,Activity,MCF7 [11],Active
same,Activity,MCF7 [12],Active
same,Activity,MCF7 [13],Active
same,Activity,MCF7 [14],5.08%
same,Activity,MCF7 [15],39.91%
same,Activity,MCF7 [16],Dose-dependent effect
same,Activity,MCF7 [17],9.63%
same,selectivity ratio,[18],5
same,viability,MCF7 [19],46.09%
same,Activity,MCF7 [20],19.5%
same,Activity,MCF7 [21],9.5%
